Measurements from ChEMBL document CHEMBL1154414, “In vitro and in vivo activities of T-705 against arenavirus and bunyavirus infections” (Antimicrob Agents Chemother, 2007).

How the values were obtained:
[1] = Cytotoxicity against african green monkey Vero 76 cells assessed as cell viability after 3 to 5 days; format: cell-based; details: chlorocebus sabaeus
[2] = Selectivity index, ratio of CC50 for african green monkey Vero 76 cells to EC50 for La Crosse virus; format: toxicity, cell-based; details: read-out: Ratio CC50/EC50
[3] = Selectivity index, ratio of CC50 for african green monkey Vero 76 cells to EC50 for Punta Toro virus Adames; format: toxicity, cell-based; details: read-out: Ratio CC50/EC50
[4] = Selectivity index, ratio of CC50 for african green monkey Vero 76 cells to EC50 for Rift Valley fever virus MP-12; format: toxicity, cell-based; details: read-out: Ratio CC50/EC50
[5] = Selectivity index, ratio of CC50 for african green monkey Vero 76 cells to EC50 for Sandfly fever Naples virus; format: toxicity, cell-based; details: read-out: Ratio CC50/EC50
[6] = Metabolic stability in po dosed mouse assessed as drug remaining after 6 hrs; format: ADME, organism-based; details: in vivo, read-out: Stability
[7] = system: Mus musculus; assay: % Compound cleared in virus-infected po dosed mouse after 6 hrs; format: ADME, organism-based; details: in vivo
[8] = Cytotoxicity against african green monkey Vero cells after 7 to 8 days by neutral-red dye uptake assay; format: cell-based; details: chlorocebus sabaeus
In short: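 Subconfluent (50-70%) Vero cells received half-log drug dilutions without virus and were held at 37°C, 5% CO2 for 7-8 days. Cells were stained with 0.034% neutral red for 2 h, and the dye was extracted 30 min in ethanol with Sorenson's citrate buffer. Absorbance was read at 540 nm as % of untreated controls. CC50 was derived by regression.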

[9] = Selectivity index, ratio of CC50 for african green monkey Vero cells to EC50 for Junin virus Candid-1; format: toxicity, cell-based; details: read-out: Ratio CC50/EC50
[10] = Selectivity index, ratio of CC50 for african green monkey Vero cells to EC50 for Pichinde virus An 4763; format: toxicity, cell-based; details: read-out: Ratio CC50/EC50
[11] = Selectivity index, ratio of CC50 for african green monkey Vero cells to EC50 for Tacaribe virus TRVL11573; format: toxicity, cell-based; details: read-out: Ratio CC50/EC50
[12] = species: Mus musculus; details: in vivo, po
[13] = system: Syrian golden hamster; details: in vivo, po, 72 h

`NC(=O)c1nc(F)c[nH]c1=O` [FAVIPIRAVIR] showed a CC50 [1] of over 6.26 mM, a selectivity ratio [2] of over 199 and a selectivity ratio [3] of over 33. The selectivity ratio [4] was over 196, the selectivity ratio [5] was over 55 and the remaining at 6 h [6] was 10%. The “%Cleared” value [7] was over 90%, the CC50 [8] was 1.11 mM and the selectivity ratio [9] was 239. It also gave a selectivity ratio [10] of 186, a selectivity ratio [11] of 227 and an LD50 [12] of 707 mg/kg/day. The LD50 [13] was 1500 mg/kg/day.
